KCNK9 block = human KCNK9 channel inhibition | Q9NPC2 | HEK293 KCNK9, FluxOR thallium flux fluorescence; hits give low values | B-score at 10 µM | 310,000 compounds, 1.2% hits;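 active = ratio B-score over 3 SD below the library mean, with starting fluorescence within 5 SD of its mean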;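 note: negative B-score means less thallium flux so channel inhibition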
KCC2 mod = KCC2 (human) Cl- transport modulation | KCC2 cells, thallium flux FluoZin-2 fluorescence | B-score of Tl+ flux slope (higher = more flux/activation; lower = inhibition) at 10 µM | 190,000 compounds, 2.2% hits;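 active = thallium flux slope and its plate-corrected score both differing from the plate sample mean at a set confidence after two filtering rounds, in either direction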;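 note: slope of fluorescence scaled to starting intensity during 10 to 20 s after thallium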
hERG rescue = compounds protecting human hERG from proarrhythmic drug block; CHO-hERG, FluxOR thallium flux, dofetilide IC70 present; activation (rescue from dofetilide block), less the hit threshold, % at 10 µM; 310,000 compounds, 0.51% hits;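 active = activation above the mean of controls blocked by dofetilide plus 5 SD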;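 note: thallium influx through hERG after potassium depolarization seen as dye fluorescence rise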
KCNK3 inh = human KCNK3 channel inhibition, primary screen; O14649; CHO-KCNK3 thallium flux, FluxOR fluorescence; hits give low values; B-score at 10 µM; 340,000 compounds, 0.84% hits;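 active = B-score under library mean minus 4 SD, starting fluorescence ratio at most library mean plus 5 SD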;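 note: more negative B-score means stronger inhibition of thallium flux through KCNK3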
KCNQ1 pot = human KCNQ1 channel potentiation or activation; B-score at 10 µM; P51787; 310,000 compounds, 0.35% hits; CHO-K1 KCNQ1, thallium flux FluxOR fluorescence; hits give high values; AID 2648;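 active = fluorescence ratio B-score, a plate-corrected score, at least three library SD, with initial intensity B-score within 5 SD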
Target sequence (P51787 whole entry, looked up): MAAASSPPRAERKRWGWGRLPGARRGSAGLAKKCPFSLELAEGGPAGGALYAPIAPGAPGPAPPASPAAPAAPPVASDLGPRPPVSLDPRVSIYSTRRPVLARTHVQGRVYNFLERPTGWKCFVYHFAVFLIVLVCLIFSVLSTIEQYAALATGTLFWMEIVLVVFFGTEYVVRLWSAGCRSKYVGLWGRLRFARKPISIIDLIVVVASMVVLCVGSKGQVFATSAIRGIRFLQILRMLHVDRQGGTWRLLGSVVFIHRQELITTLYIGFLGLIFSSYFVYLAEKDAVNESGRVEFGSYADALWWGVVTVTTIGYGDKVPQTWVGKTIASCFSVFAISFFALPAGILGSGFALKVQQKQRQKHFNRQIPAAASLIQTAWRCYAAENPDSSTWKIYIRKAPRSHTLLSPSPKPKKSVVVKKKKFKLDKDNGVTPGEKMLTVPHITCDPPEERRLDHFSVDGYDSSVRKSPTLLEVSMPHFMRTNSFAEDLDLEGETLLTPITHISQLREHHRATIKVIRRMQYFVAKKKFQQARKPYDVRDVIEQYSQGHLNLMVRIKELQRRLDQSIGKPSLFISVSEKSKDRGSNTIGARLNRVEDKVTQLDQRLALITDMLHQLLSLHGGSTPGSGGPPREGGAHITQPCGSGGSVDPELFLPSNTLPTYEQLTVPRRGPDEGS
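Assay system: CHO-K1 cells stably expressing KCNQ1; Medium: assay buffer with matched DMSO; Also added: K+/Tl+ depolarizing stimulus; Dosing: single dose; Timing: dye 90 min, compound 20 min, room temperature; Measured by: kinetic FluxOR thallium fluorescence, 10-s 1-Hz baseline, 110-s post-stimulus read; Read-out: peak-minus-minimum fluorescence over initial fluorescence, negative-control normalized, B-scored.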
KCNQ1 inh = inhibitors of human KCNQ1 potassium channel | P51787 | CHO-K1 KCNQ1, FluxOR thallium flux fluorescence; hits give high values | B-score at 10 µM | 310,000 compounds, 1.3% hits;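 active = compounds whose thallium flux B-score, printed positive for inhibition, exceeds three library SD while starting fluorescence stays within three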;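 note: channel opened by potassium depolarization with thallium stimulus after 20 min compound exposure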
Numbers without * were called inactive; i = inactive; . = not tested or not shown; ! = not confirmed by another sample. Only some compounds are listed: those with a hit (about 4.1% of all), similar ones and a draw of the others.

SMILES	KCNK9 block	KCC2 mod	hERG rescue	KCNK3 inh	KCNQ1 pot	KCNQ1 inh
CC(C)CC(C(=O)NC1CCCC1)N(Cc1ccc2c(c1)OCO2)C(=O)c1snc(C(N)=O)c1N (stereo not given)	i	-0.48	-11	i	i	6*
O=C(COc1ccc2ccccc2c1)NNC(=O)c1ccc([N+](=O)[O-])cc1	i	-2.8	-6	i	i	i
O=C(N/N=C/c1ccc(OC(F)F)cc1)C1=COCCO1	i	0.19	16*	i	i	i
CS(=O)(=O)c1ccc(-n2nnc3ccccc32)c([N+](=O)[O-])c1	i	.	-7	i	i	i
CC(=O)Nc1sc(NC(=O)c2ccco2)nc1-c1cccs1	i	.	0	i	i	i
Cc1cccn2c(=O)c3cc(C#N)c(=NC(=O)c4ccccc4)n(Cc4ccco4)c3nc12	-7.3*	.	-22	-9.1*!	i	i
COc1ccc(CCN2CC(C(=O)NCc3cccc4[nH]ccc34)CCC2=O)cc1 (stereo not given)	i	.	-7	i	i	i
CCn1c(SCC(=O)O)nnc1-c1ccc(S(=O)(=O)N2CCCC2)cc1	i	.	-9	i	i	i
C=CCn1c(SCC(=O)Nc2ccc3c(c2)OCO3)nc2ccccc2c1=O	i	0.54	-4	i	i	i
O=C(CNC(=O)c1sc2ccccc2c1Cl)NCc1ccc(F)cc1	i	.	-4	i	i	i
COc1ccc(NC(=O)c2sc3nc(C)cc(C)c3c2N)cc1	i	.	4.8*	i	i	i
CC(=O)CSc1ncnc2sc3c(c12)CCC(C)C3 (stereo not given)	i	121*	50*	i	33*	i
C=C1c2ccccc2S(=O)(=O)N(Cc2ccccc2)C1COCc1ccccc1 (stereo not given)	-6.9*	-0.31	-7	i	i	i
Cc1ccc(N2C(=O)c3ccc(C(=O)Nc4cccnc4)cc3C2=O)c(C)c1	i	-0.27	4.7*	i	i	i
Cc1nnc(SCc2cc(=O)oc3ccc4ccccc4c23)n1Cc1ccccc1	i	-0.96	-10	i	i	i
C=CCOc1ccc(C2OC34CCCCC3C(C#N)(C#N)C2(C#N)C(=N)O4)cc1 (stereo not given)	i	-0.033	5.6*	i	i	i
CC1(C)C(=O)OC(C(=O)c2ccccc2)C(C)(C)C1=O (stereo not given)	i	0.024	-8	i	i	i
O=c1c2ccccc2sc2ccccc12	.	.	.	i	.	.
CCOc1ccc(S(=O)(=O)N2CCCC(C(=O)N3CCOCC3)C2)cc1Cl (stereo not given)	i	.	-3	i	i	i
COc1ccc(C)cc1NC(=O)c1ccccc1NS(=O)(=O)c1ccc(Cl)s1	i	-3.6*	-16	i	i	i
S=c1nc[nH]c2c1sc1nc(-c3ccccc3)c3c(c12)CCCC3	i	20*	52*	i	60*	i
CCNC(=O)CSc1nnc(-c2cccc(S(=O)(=O)N(CC)CC)c2)n1CCc1ccccc1	i	-0.93	-8	i	i	i
CN1c2ccccc2-c2nc3ccccc3n2C1c1ccncc1 (stereo not given)	i	.	-7	i	i	i
CC(C)c1nc2sc3c(=O)[nH]c(=S)[nH]c3c2c2c1CCCC2	i	-1.5	-15	i	i	i
CCOc1ccc(NC(=O)C(C)Oc2ccc(C#N)cc2)cc1S(=O)(=O)N1CCCC1 (stereo not given)	.	.	.	i	.	.
SMILES	KCNK9 block	KCC2 mod	hERG rescue	KCNK3 inh	KCNQ1 pot	KCNQ1 inh
O=C(Nc1ccc(Cl)cc1)C(Cl)C(=O)c1ccccc1 (stereo not given)	i	.	-12	i	10*	i
C/C(=N\NC(=O)c1ccc(O)cc1)c1ccc2c(c1)Nc1ccccc1S2	i	-1.6	-16	i	i	6*
Cc1cc(C)c2sc(NC(=O)C3CC3)nc2c1	i	.	-7	i	i	i
CCC(C)c1ccc(OCC(=O)Nc2ccc3c(c2)C(=O)NC3=O)cc1 (stereo not given)	i	.	-8	i	i	i
O=C(Nc1cccnc1)Nc1cccc([N+](=O)[O-])c1	i	.	-6	i	i	6*
Cc1cccc(NC(=S)NC(=O)c2ccco2)c1C	i	.	22*	i	33*	i
CCOC(=O)C1CCN(C(=O)Cc2c(C(=O)O)n(CC)c3ccccc23)CC1	i	0.074	5.5*	i	i	i
CS(=O)(=O)c1ccc(C(=O)OCc2nnc(-c3ccc(Cl)cc3)o2)cc1[N+](=O)[O-]	i	.	-18	i	12*	i
COCCCNC(=O)N1c2ccccc2Sc2ccccc21	i	.	-5	i	i	i
CCN1CC=C2C(C1)C(c1ccc(Cl)s1)C(C#N)=C(N)C2(C#N)C#N (stereo not given)	i	i	-20	i	i	11*
Cc1cc[n+](CC(=O)Nc2cc(C(F)(F)F)ccc2Cl)cc1	i	.	4.9*	i	i	i
CCCCCCOc1ccc(NC(=O)CC2C(=O)N(CC)C(=S)N2Cc2ccco2)cc1 (stereo not given)	i	0.87	-24	i	i	9*
CC(C)Cc1ccccc1S(N)(=O)=O	i	.	-5	i	i	i
Cc1cc(C)cc(NC(=O)c2cc(C)nc3ccccc23)c1	i	.	-3	i	i	i
CCC(c1nnnn1Cc1ccccc1)N(Cc1ccco1)Cc1cc2cc(OC)ccc2[nH]c1=O (stereo not given)	i	-0.2	-11	i	i	i
COc1ccccc1/C=C/C=C1\Oc2c(ccc(O)c2CN2CCN(CCO)CC2)C1=O	-6.8*	i	-21	i	i	6*
O=C(NC1CCCC1)c1cc(-c2ccc(Cl)cc2)on1	i	.	-3	i	i	i
COc1cccc(-c2cc(C(=O)O)no2)c1	i	0.34	-9	i	i	i
Cc1ccc(N2C(=S)N=C(Nc3ccccc3C)C23CCOC(C)(C)C3)cc1 (stereo not given)	i	24*	-11	i	i	i
CC1CCC(C(C)C)C2=C1C(C#N)(C#N)C(C#N)(C#N)C(c1ccccc1)N2 (stereo not given)	i	1.2	-18	i	i	7*
Cc1ccc(C(=O)NCCCNC(=O)COc2ccc(C)c(C)c2)cn1	i	.	-4	i	i	i
C=CCn1c2ccccc2c2nnc(SCN3C(=O)c4ccccc4C3=O)nc21	i	.	-9	i	i	6*
CN(C)S(=O)(=O)c1cccc(NC(=O)c2ccccc2OCc2ccc(F)cc2)c1	-7.3*	.	-5	i	i	i
CCC(=O)Nc1c2c(nn1-c1ccc(OC)cc1)CSC2	i	.	-7	i	i	i

Compound activity from PubChem.
